An excerpt weighted towards active compounds, which were near 4.3% of everything screened.
Dyrk1A ADPGlo: inhibitors of rat Dyrk1A kinase; inhibition, % at 12.5 µM; ADP-Glo luminescence, NFATc1 peptide; 0.43% of 310,000 active; in the data active = inhibition above about 50%
CAL PDZ FP-1: CAL PDZ (human) peptide binding inhibition | 0.92% of 300,000 active | purified CAL PDZ, TMR-peptide fluorescence polarization, 1 h | Q9HD26 | AID 602252 | inhibition, % at 24.9 µM;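 active = mean inhibition of at least 30% with at least half of replicates also reaching 30%; inconclusive = no clear call, values can overlap the other calls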
CAL PDZ FP-2: human CAL PDZ-peptide interaction inhibition; 0.02% of 330,000 active; inhibition, % at 20 µM; purified CAL PDZ, TMR-peptide fluorescence polarization, 1 h; Q9HD26; AID 504414;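 active = highest replicate inhibition of at least 40%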
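Assay system – tagged CAL PDZ protein CerCALP, purified · Timing – 1 h at RT · Compound – single point, 20 µM · Measured by – fluorescence polarization from S- and P-plane intensities, G-factor corrected · Evaluation – inhibition from polarization loss · Probe or stimulus – TMR reporter peptide T*-PRC34 · Buffer or medium – pH 7.4 phosphate-saline buffer, reducing agent, detergent, IgG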
Rtt109 HAT inh: C. albicans Rtt109 histone acetyltransferase inhibition | Q5AAJ8 | purified Rtt109/Vps75, ThioGlo CoA-SH fluorescence, 4 h | inhibition, % at 34.9 µM | 0.16% of 330,000 active;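 active = inhibition of at least 50% in every replicate; inconclusive = best replicate reaches 50% inhibition but some replicates fall short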
Target sequence (Q5AAJ8 whole entry, looked up): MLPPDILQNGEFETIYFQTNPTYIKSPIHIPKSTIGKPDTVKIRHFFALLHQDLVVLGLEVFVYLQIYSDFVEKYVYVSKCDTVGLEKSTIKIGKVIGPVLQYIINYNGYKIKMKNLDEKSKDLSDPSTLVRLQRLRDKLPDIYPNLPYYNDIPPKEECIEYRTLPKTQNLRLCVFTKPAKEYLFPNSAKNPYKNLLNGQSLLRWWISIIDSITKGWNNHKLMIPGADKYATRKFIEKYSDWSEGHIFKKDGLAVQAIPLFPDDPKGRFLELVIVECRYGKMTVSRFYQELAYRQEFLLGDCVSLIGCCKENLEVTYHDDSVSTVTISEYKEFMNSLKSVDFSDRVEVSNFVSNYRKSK
ALR H2O2 inh: blocks human ALR sulfhydryl oxidase activity. P55789. purified ALR, DTT oxidation, H2O2 HRP-luminol luminescence. inhibition, % (test concentration not listed). 3.8% of 290,000 active;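 active = mean replicate inhibition above about 79%, with every replicate also reaching it, limit read from the data; inconclusive = only one of the two criteria met; inactive = mean below limit and not every replicate reaching it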
A number is an active result; - = inactive; ? = inconclusive; . = no result given; + = active, no number.

SMILES	Dyrk1A ADPGlo	CAL PDZ FP-1	CAL PDZ FP-2	Rtt109 HAT inh	ALR H2O2 inh
CCCCc1ccc(NC(=S)Nc2ccc(Cl)c(S(=O)(=O)N(C)C)c2)cc1	-	-	-	-	.
O=C(O)CCc1ccc(-c2ccc(Cl)cc2)n1Cc1ccco1	-	-	-	.	-
OC1(C#CCCN2CCCCC2)c2ccccc2-c2ccccc21	-	50	-	-	-
Cn1c(NC(=O)/C=C\c2ccccc2)cc(=O)n(C)c1=O	-	-	-	-	-
COc1ccc(CC(=O)NCc2n[nH]c(=S)n2-c2cccc(C)c2)cc1	-	.	-	-	-
COc1ccc(S(=O)(=O)Nc2nnc(Cc3ccc(OC)c(OC)c3)s2)cc1	-	-	-	-	98
O=[N+]([O-])c1ccc2nc(-c3ccncc3)[nH]c2c1	-	+	-	-	-
COc1cccc(C(=O)NCc2n[nH]c(=S)n2-c2cccc(C)c2)c1	-	-	-	-	-
C=CCNC(=O)c1onc(CSc2ccccc2)c1C(=O)O	-	-	-	-	-
Cc1ccc2oc(-c3cccc(N)c3)nc2c1	-	-	-	-	-
O=C(NC1CCCCC1)N1CCN(c2ccc([N+](=O)[O-])cc2)CC1	-	-	-	-	-
O=C(O)CS(=O)CC(=O)Nc1cccc(C(F)(F)F)c1 (centres undefined)	-	-	-	-	99
Cc1ccc2c(c1)CC1(CN2C)C(=O)OC2(CCCCC2)OC1=O	-	78.1	-	-	-
COc1cc(/C=C(\C#N)c2ccccn2)ccc1OCc1ccccc1Cl	-	-	-	-	-
COc1ccccc1/C=C/C(=O)Nc1cccc(C(C)=O)c1	-	-	-	-	-
CN(CC(=O)Nc1ccccc1Br)C(=O)c1ccc2c(=O)n3c(nc2c1)CCC3	-	-	-	-	-
O=C1CCCCC1(c1ccccc1)c1ccccc1	.	.	-	-	.
Cc1c(Cl)cccc1NC(=O)CNC(=O)Cc1c[nH]c2ccccc12	.	-	-	-	-
O=C1C(=O)N(c2nccs2)C(c2ccccc2F)/C1=C(\O)c1ccc2c(c1)OCCO2 (centres undefined)	-	-	-	-	98
CN(CCc1ccccn1)C(=O)CCC1CCCN(C(=O)c2ccsc2)C1 (centres undefined)	-	-	-	-	-
COc1cc(/C=C2/NC(=O)N(Cc3ccccc3F)C2=O)cc(OC)c1O	-	-	-	-	98.9
Nc1ccc(N=Nc2ccccc2O)c(N)c1	.	.	.	.	83
Cn1c(SCc2ccc(F)cc2Cl)nc2ccccc2c1=O	.	-	-	-	-
CC(C)(C)c1nnc2sc(SCC(=O)N3CCCc4ccccc43)nn2c1=O	-	-	-	-	99
CCOC(=O)N1CCN(c2c(NCc3cccs3)c(=O)c2=O)CC1	-	.	-	-	-
SMILES	Dyrk1A ADPGlo	CAL PDZ FP-1	CAL PDZ FP-2	Rtt109 HAT inh	ALR H2O2 inh
CCOc1ccccc1CSc1nc2ccccc2[nH]1	-	-	-	-	-
COc1ccc(NC(=O)CSc2nnc(-c3ccccn3)n2Cc2ccco2)cc1OC	-	-	-	-	97
COCc1cc(C)nc(N2CCN(c3ccccc3)CC2)c1C#N	-	-	-	-	95
COc1ccc(NS(=O)(=O)c2ccc3nc(COc4ccc(C#N)cc4)[nH]c3c2)cc1	-	-	-	-	97.9
CCOC(=O)C1CCN(c2nc(N)c3c(N)nc(SCC(=O)O)cc3c2C#N)CC1	-	-	-	68	.
COc1ccc(CC(=O)NCCC(C)C)cc1S(=O)(=O)N1CCOCC1	-	42	-	-	-
CCOC(=O)N1CCN(C(=O)CNCc2cccs2)CC1	-	47	-	-	-
C(=N\Nc1ncnc2ccccc12)/c1ccccc1	-	-	-	-	97.3
CC(C)c1ccc(OCC(=O)NCCO)cc1	-	-	-	-	-
COc1ccc(OC)c(S(=O)(=O)Nc2cccc3c(O)cccc23)c1	.	.	.	.	87.3
COc1cc(-c2nc(-c3ccccc3)c(-c3cccs3)[nH]2)cc(OC)c1O	-	-	-	-	98
Cc1cccc(OCCCC(=O)Nc2ccc(S(=O)(=O)Nc3nccs3)cc2)c1C	-	-	-	-	-
COc1ccc(CNC(=O)C2CSC(c3ccc(OC)cc3)N2C(C)=O)cc1 (centres undefined)	-	-	-	-	85
COc1ccc(Cn2c(CO)cnc2SCC(=O)Nc2cccc(NC(C)=O)c2)cc1	-	-	-	-	99.2
CCOc1ccccc1N1CC(C(=O)Nc2ccccc2N2CCCC2)CC1=O (centres undefined)	-	-	-	-	88
O=C1c2ccccc2-c2c1cccc2C(=O)N1CCCCC1	-	-	.	-	-
Cc1ccc(NC(=S)N(CCCN2CCCC2)Cc2cccn2Cc2ccc(Cl)cc2)cc1C	-	79	-	62	-
COc1ccc(OC)c(N=C2SCCCN2C(=O)c2ccc(N3C(=O)CCC3=O)cc2)c1	.	.	.	.	-
COc1ccc(N2C(=O)CSC23CCCCC3)cc1	.	-	-	-	98
CC(C)=NNc1nc(-c2ccccc2)cs1	-	-	-	-	97
COc1ccc(C(=O)NCCSc2ccccc2)cc1OC	-	-	-	-	-
COC(=O)c1ccc(/C=C/C(=O)c2ccc(OC)c(OC)c2)cc1	-	-	-	-	99
Cc1ccc(NC2CCCN(C(=O)c3ccccc3-c3ncc[nH]3)C2)cc1C (centres undefined)	-	-	-	-	99
CC(=O)c1ccc(N2CCN(S(=O)(=O)c3c(C(=O)N4CCCC4)c(C)n(C)c3C)CC2)cc1	-	80.2	-	-	-
CCOc1ccc(NC(=S)N(CCN2CCOCC2)Cc2cc3cc4c(cc3[nH]c2=O)OCO4)cc1	-	63	-	.	-

Screening data: PubChem BioAssay, Broad Institute
